Experiments:
Progesterone receptor [1] = molecular target: T1, Progesterone receptor (Homo sapiens, UniProt P06401); assay: Displacement of fluormone PL RED from progesterone receptor after 2 hrs
T1 sequence (P06401 whole entry): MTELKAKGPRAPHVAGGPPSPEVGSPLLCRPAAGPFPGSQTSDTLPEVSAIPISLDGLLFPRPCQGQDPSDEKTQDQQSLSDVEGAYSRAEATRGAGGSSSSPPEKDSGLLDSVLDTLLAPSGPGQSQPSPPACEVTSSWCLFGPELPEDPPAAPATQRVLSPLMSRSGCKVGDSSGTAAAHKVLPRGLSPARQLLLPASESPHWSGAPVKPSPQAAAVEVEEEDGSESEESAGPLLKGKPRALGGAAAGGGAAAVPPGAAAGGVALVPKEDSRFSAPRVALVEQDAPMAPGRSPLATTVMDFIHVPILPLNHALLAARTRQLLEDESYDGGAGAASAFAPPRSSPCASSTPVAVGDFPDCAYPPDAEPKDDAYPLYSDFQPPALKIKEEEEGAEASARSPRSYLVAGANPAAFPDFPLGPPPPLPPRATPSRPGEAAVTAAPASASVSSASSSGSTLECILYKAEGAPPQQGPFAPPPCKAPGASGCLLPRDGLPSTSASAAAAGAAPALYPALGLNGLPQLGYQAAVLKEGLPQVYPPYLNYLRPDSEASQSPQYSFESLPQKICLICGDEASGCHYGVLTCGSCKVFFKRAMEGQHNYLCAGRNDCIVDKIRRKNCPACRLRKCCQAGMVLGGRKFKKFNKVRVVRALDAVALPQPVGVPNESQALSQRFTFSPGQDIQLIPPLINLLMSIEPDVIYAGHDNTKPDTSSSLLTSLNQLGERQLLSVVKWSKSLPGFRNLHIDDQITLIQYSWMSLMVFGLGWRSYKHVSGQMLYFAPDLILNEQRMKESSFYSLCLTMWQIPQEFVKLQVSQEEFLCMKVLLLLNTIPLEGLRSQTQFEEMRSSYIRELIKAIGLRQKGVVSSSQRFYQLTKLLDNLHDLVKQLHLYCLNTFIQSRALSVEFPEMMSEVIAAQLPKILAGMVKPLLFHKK
Method in brief: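 Fluorescence polarization competition: 40 nM PR ligand-binding domain, 2 nM Fluormone PL Red, 1 mM DTT in PR Red buffer with 2 mM CHAPS, added to compound; brief spin, light-protected, ~2 h at room temperature; read at 530 nm excitation/580 nm emission. Values are means of ≥2 determinations.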

Progesterone receptor [2] = molecular target: T1, Progesterone receptor; assay: Agonist activity at progesterone receptor B expressed in CV-1 cells by MMTV luciferase reporter gene assay; assay type: functional, cell-based
Androgen receptor [3] = molecular target: T2, Androgen receptor (Homo sapiens, UniProt P10275); assay: Binding affinity to androgen receptor
T2 sequence (P10275 whole entry): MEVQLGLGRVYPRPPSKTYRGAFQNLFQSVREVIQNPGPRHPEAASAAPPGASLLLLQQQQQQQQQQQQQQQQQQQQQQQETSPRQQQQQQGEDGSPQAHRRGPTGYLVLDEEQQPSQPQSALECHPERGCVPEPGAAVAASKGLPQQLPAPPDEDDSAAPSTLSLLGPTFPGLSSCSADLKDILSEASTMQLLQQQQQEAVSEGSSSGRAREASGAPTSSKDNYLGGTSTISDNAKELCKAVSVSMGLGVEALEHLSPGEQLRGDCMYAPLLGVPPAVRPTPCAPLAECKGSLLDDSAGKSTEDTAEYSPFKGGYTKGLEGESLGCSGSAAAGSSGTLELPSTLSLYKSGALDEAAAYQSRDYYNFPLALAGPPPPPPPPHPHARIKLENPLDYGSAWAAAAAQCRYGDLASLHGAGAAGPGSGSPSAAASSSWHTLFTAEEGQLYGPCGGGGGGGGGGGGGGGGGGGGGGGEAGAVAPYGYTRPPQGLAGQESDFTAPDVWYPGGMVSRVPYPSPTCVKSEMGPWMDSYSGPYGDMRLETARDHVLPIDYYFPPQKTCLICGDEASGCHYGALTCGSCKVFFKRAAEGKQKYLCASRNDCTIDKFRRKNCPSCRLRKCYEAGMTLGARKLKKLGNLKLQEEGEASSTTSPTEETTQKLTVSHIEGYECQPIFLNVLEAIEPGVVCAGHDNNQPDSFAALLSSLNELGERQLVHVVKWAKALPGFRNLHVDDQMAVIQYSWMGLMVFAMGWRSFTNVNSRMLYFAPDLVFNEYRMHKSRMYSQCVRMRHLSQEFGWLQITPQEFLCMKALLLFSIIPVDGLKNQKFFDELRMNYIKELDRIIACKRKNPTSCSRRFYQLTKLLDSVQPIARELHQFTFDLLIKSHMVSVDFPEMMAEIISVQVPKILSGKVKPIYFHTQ

Progesterone receptor [4] = molecular target: T1, Progesterone receptor; assay: Agonist activity at progesterone receptor in human T47D cell after 24 hrs by alkaline phosphatase assay; assay type: functional, cell-based
Method in brief: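 T47D cells seeded and left to attach overnight, then treated with compound and incubated overnight. Next day pNPP-SPAP substrate added, 2 h in the dark, absorbance read at 405 nm. Potency as pEC50, efficacy as % of P4 response; means of ≥2 determinations.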

[5] = molecular target: T3, Progesterone receptor (Homo sapiens) (UniProt P06401); assay: Agonist activity at progesterone receptor in human T47D cell after 24 hrs by alkaline phosphatase assay relative to progesterone
T3 sequence (whole entry): T1 sequence (P06401 whole entry)

Androgen receptor [6] = molecular target: T2, Androgen receptor; assay: Agonist activity at androgen receptor expressed in CV-1 cells by MMTV luciferase reporter assay; assay type: functional, cell-based
Liver microsomes = assay: Intrinsic clearance in human liver microsomes; assay type: ADME, Microsome
Method in brief: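 Metabolic stability in human liver microsomes; intrinsic clearance expressed as mL/min[…].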

[7] = Half life in mouse at 0.5 mg/kg, iv and 1 mg/kg, po; assay type: ADME, organism-based; conditions: in vivo
Method in brief: (§1)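 In vivo mouse pharmacokinetics with dosing at 0.5 mg/kg intravenously and 1.0 mg/kg orally. Blood clearance, half-life, steady-state volume of distribution and oral bioavailability were derived from these studies.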

[8] = Volume of distribution at steady state in mouse at 0.5 mg/kg, iv and 1 mg/kg, po; assay type: ADME, organism-based; conditions: in vivo, read-out: Vdss; method in brief: as §1
Cytochrome P450 3A4 = Cytochrome P450 3A4 (Homo sapiens, UniProt P08684); assay: Inhibition of CYP3A4; assay type: ADME
Cytochrome P450 2C19 = Cytochrome P450 2C19 (Homo sapiens, UniProt P33261); assay: Inhibition of CYP2C19; assay type: ADME
Cytochrome P450 2D6 = Cytochrome P450 2D6 (Homo sapiens, UniProt P10635); assay: Inhibition of CYP2D6; assay type: ADME
Cytochrome P450 1A2 = molecular target: T4, Cytochrome P450 1A2 (Homo sapiens, UniProt P05177); assay: Inhibition of CYP1A2; assay type: ADME
T4 sequence (P05177 whole entry): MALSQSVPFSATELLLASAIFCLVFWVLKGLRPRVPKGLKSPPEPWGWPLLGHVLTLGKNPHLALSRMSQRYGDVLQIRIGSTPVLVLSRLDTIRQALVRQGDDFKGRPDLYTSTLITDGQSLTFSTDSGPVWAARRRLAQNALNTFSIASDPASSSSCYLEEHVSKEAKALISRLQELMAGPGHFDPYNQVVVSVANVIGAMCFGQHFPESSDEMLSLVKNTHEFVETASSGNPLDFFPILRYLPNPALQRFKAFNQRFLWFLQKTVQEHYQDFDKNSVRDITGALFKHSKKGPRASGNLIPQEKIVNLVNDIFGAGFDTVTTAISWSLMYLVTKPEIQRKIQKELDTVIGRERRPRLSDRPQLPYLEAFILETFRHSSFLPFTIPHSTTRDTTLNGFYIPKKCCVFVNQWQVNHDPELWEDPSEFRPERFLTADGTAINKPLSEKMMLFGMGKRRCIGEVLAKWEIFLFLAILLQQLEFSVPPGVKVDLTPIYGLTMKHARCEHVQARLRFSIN

Mus musculus = assay: Blood clearance in mouse at 0.5 mg/kg, iv and 1 mg/kg, po; assay type: ADME, organism-based; conditions: in vivo; method in brief: as §1
[9] = molecular target: Voltage-gated inwardly rectifying potassium channel KCNH2 (Homo sapiens, UniProt Q12809); assay: Binding affinity to human ERG channel
Cytochrome P450 2C9 = Cytochrome P450 2C9 (Homo sapiens, UniProt P11712); assay: Inhibition of CYP2C9; assay type: ADME
[10] = Oral bioavailability in mouse at 1 mg/kg; assay type: ADME, organism-based; conditions: in vivo; method in brief: as §1

Chain of Voltage-gated inwardly rectifying potassium channel KCNH2 (Q12809 whole entry): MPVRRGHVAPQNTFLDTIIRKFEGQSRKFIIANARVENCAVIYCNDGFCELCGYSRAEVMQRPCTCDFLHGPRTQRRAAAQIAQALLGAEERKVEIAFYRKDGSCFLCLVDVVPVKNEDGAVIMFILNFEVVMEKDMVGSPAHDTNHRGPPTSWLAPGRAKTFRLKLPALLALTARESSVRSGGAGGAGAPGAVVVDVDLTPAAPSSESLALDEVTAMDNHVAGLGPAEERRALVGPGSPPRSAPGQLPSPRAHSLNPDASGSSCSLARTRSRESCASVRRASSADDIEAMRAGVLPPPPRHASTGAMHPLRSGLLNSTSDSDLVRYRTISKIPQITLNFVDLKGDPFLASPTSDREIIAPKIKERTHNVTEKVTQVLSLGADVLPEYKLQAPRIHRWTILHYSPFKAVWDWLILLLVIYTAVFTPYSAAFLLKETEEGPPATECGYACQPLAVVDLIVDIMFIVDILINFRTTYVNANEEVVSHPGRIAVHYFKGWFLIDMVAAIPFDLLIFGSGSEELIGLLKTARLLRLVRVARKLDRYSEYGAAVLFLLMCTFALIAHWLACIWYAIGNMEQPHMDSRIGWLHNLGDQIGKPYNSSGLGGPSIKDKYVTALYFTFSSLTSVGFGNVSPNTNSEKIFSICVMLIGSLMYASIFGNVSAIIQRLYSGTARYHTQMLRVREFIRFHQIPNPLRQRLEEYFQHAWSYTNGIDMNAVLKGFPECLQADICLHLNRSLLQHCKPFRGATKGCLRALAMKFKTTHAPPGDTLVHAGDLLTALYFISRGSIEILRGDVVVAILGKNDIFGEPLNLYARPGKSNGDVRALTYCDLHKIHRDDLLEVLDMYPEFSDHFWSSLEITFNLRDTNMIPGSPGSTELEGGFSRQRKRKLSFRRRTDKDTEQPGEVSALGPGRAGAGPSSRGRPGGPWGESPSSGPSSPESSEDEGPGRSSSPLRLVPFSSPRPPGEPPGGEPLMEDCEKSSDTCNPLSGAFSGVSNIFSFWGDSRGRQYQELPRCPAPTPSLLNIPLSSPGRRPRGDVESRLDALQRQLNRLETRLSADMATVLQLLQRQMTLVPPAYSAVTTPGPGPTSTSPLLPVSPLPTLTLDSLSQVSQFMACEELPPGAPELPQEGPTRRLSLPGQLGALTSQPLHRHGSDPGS
Chain of Cytochrome P450 2C9 (P11712 whole entry): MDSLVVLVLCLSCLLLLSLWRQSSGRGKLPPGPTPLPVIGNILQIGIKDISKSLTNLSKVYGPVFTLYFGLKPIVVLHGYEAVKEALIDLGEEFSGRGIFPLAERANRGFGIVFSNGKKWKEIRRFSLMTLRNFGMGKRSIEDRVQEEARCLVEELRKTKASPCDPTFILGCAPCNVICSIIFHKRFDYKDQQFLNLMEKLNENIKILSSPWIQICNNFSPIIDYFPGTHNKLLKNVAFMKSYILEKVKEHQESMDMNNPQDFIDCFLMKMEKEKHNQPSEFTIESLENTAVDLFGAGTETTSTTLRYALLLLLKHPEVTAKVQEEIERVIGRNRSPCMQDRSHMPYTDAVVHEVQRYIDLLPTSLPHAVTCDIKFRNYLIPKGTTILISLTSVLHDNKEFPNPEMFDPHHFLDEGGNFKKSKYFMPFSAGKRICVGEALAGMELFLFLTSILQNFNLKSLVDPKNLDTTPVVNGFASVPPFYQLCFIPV
Chain of Cytochrome P450 3A4 (P08684 whole entry): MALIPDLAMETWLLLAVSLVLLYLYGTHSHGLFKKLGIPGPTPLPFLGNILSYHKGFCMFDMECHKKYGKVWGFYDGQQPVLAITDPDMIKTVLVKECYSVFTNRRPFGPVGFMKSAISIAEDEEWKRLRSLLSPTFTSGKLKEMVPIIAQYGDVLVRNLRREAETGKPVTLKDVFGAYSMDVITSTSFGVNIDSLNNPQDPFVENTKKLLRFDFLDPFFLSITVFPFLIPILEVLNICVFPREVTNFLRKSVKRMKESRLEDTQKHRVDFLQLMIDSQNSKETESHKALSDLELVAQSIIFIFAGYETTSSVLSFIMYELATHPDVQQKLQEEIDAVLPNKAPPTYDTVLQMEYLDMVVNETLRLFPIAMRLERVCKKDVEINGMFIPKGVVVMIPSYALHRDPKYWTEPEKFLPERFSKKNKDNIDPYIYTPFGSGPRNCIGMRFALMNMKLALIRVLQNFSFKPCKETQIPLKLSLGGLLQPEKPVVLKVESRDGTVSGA
Chain of Cytochrome P450 2C19 (P33261 whole entry): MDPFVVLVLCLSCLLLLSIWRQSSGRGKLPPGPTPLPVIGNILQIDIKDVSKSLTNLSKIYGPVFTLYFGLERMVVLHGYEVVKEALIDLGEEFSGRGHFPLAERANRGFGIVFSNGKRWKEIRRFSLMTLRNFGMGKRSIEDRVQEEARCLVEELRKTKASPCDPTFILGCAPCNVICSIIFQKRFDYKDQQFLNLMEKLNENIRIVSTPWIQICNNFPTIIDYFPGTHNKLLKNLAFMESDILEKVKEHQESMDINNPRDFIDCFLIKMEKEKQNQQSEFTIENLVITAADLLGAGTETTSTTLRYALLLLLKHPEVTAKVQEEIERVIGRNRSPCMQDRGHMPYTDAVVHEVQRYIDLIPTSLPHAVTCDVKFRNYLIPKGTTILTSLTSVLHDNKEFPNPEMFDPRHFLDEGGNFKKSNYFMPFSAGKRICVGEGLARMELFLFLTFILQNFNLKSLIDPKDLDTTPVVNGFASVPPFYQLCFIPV
Chain of Cytochrome P450 2D6 (P10635 whole entry): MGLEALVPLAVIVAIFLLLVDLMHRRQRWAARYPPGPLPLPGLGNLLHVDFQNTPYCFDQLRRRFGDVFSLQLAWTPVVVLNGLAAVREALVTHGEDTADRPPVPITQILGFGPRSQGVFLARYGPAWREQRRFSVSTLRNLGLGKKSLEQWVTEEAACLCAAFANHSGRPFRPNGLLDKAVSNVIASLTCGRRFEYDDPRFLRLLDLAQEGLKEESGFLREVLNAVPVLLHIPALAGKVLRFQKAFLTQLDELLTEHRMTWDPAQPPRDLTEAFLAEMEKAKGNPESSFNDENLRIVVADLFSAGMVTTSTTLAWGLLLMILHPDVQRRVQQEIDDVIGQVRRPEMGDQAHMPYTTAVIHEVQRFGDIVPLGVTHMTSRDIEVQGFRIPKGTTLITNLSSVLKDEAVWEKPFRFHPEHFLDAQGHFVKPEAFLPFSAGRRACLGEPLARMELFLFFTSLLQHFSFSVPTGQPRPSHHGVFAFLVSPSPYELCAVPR

| Compound | IC50 (Progesterone receptor [1]) | EC50 (Progesterone receptor [2]) | pIC50 (Androgen receptor [3]) | pEC50 (Progesterone receptor [4]) | Activity [5] | further results |
| --- | --- | --- | --- | --- | --- | --- |
| Cc1ccccc1C1CC(=O)Nc2sc3c(C)c(C#N)c(N)nc3c21 (stereo not given) | 1260 nM | > 10000 nM | > 5 | – | – | – |
| Cc1c(C#N)c(N)nc2c3c(sc12)NC(=O)CC3c1c(F)cccc1Cl (stereo not given) | 1260 nM | 3980 nM | > 5 | 6.1 | 13% | – |
| Cc1c(C#N)c(N)nc2c3c(sc12)NC(=O)CC3c1ccc(Cl)cc1Cl (stereo not given) | 794 nM | > 10000 nM | > 5 | – | – | – |
| Cc1c(C#N)c(Cl)nc2c3c(sc12)NC(=O)CC3c1ccccc1Cl (stereo not given) | 50.1 nM | 0.794 nM | – | 8.6 | 116% | EC50 (Androgen receptor [6]): > 10000 nM; IC50 (Androgen receptor [3]): 2000 nM |
| Cc1c(C#N)c(N)nc2c3c(sc12)NC(=O)CC3c1cc(Cl)ccc1Cl (stereo not given) | 1000 nM | > 10000 nM | > 5 | – | – | – |
| COc1cccc(C2CC(=O)Nc3sc4c(C)c(C#N)c(N)nc4c32)c1 (stereo not given) | > 10000 nM | > 10000 nM | – | – | – | – |
| Cc1c(C#N)c(O)nc2c3c(sc12)NC(=O)CC3c1ccccc1Cl (stereo not given) | > 10000 nM | > 10000 nM | > 5 | – | – | – |
| Cc1c(C#N)c(N)nc2c3c(sc12)NC(=O)C[C@H]3c1ccccc1Cl | 6310 nM | > 10000 nM | > 5 | – | – | – |
| COc1ccccc1C1CC(=O)Nc2sc3c(C)c(C#N)c(N)nc3c21 (stereo not given) | > 10000 nM | > 10000 nM | – | – | – | – |

Second part, led by results:

| IC50 (Progesterone receptor [1]) | EC50 (Progesterone receptor [2]) | pIC50 (Androgen receptor [3]) | pEC50 (Progesterone receptor [4]) | Activity [5] | Compound | further results |
| --- | --- | --- | --- | --- | --- | --- |
| 631 nM | 3980 nM | – | 6.4 | 47% | Cc1c(C#N)c(N)nc2c3c(sc12)NC(=O)CC3c1ccccc1F (stereo not given) | – |
| 794 nM | > 10000 nM | > 5 | – | – | Cc1c(C#N)c(N)nc2c3c(sc12)NC(=O)CC3c1cccc(Cl)c1Cl (stereo not given) | – |
| 200 nM | 631 nM | < 5 | 7.1 | 80% | Cc1c(C#N)c(N)nc2c3c(sc12)NC(=O)CC3c1ccccc1Cl (stereo not given) | CL (Liver microsomes): 19 µL/min/mg; half-life [7]: 1.1 h; Vd [8]: 2.5 L/kg; IC50 (Cytochrome P450 3A4): > 10000 nM; IC50 (Cytochrome P450 2C19): > 10000 nM; IC50 (Cytochrome P450 2D6): > 10000 nM; IC50 (Cytochrome P450 1A2): > 10000 nM; clearance (Mus musculus): 24 mL/min/kg; Activity [9]: Not Active; IC50 (Cytochrome P450 2C9): 1260 nM; bioavailability [10]: 36% |
| – | > 10000 nM | > 5 | – | – | Cc1c(C#N)c(N)nc2c3c(sc12)NC(=O)CC3c1ccccc1 (stereo not given) | – |
| 158 nM | 200 nM | > 5 | 7.4 | 83% | Cc1c(C#N)c(N)nc2c3c(sc12)NC(=O)C[C@@H]3c1ccccc1Cl | – |
